What was measured:
Type in all cases: functional
CCRF-CEM = experiment: Growth inhibition of human CCRF-CEM cells after 48 hrs; details: for CC50: read-out: LC50 (the source's name)
Method in brief: (§1)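 NCI in vitro disease-oriented human tumor cell line screen. Compounds passing a one-dose primary assay (MCF-7, NCI-H460, SF-268; pass = growth of any line reduced to 32% or less) were tested on the 60-line panel over a 5-log dose range. Compounds were dissolved in DMSO, with under 1% DMSO in final dilutions, and tested in duplicate at 6×10^4 cells/ml. Cells were incubated at 37 °C in 5% CO2 for 48 h, then diluted 10-fold in saline and counted with a Coulter counter, with counts corrected for dilution. Controls held PBS/DMSO at identical dilutions. GI50 was reported per line and as subpanel/full-panel mean-graph midpoint.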

HL-60(TB) = experiment: Growth inhibition of human HL-60(TB) cells after 48 hrs; details: HL-60, 48 h; for CC50: read-out: LC50 (the source's name)
Method in brief: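 NCI 60-cell-line screen over a 5-log dose range. Compounds were dissolved in DMSO, final DMSO under 1%. Duplicate wells were seeded at 6×10^4 cells/ml, with PBS/DMSO vehicle controls at identical dilutions. Cells were incubated 48 h at 37 °C in humidified 5% CO2, diluted 10-fold in saline, and counted by Coulter counter with dilution correction. GI50 read-out.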

K562 = experiment: Growth inhibition of human K562 cells after 48 hrs; details: K562, 48 h; method in brief: as §1
RPMI-8226 = experiment: Growth inhibition of human RPMI8226 cells after 48 hrs; details: RPMI-8226, 48 h; for CC50: read-out: LC50 (the source's name); method in brief: as §1
SF-539 = experiment: Growth inhibition of human SF539 cells after 48 hrs; details: SF-539, 48 h; for CC50: read-out: LC50 (the source's name); method in brief: as §1
SK-MEL-2 = experiment: Growth inhibition of human SK-MEL-2 cells after 48 hrs; details: SK-MEL-2, 48 h; method in brief: as §1
UACC-257 = experiment: Growth inhibition of human UACC257 cells after 48 hrs; details: UACC-257, 48 h; method in brief: as §1
MCF7 = experiment: Growth inhibition of human MCF7 cells after 48 hrs; details: MCF7, 48 h; for CC50: read-out: LC50 (the source's name); method in brief: as §1
T47D = experiment: Growth inhibition of human T47D cells after 48 hrs; method in brief: as §1
[1] = Growth inhibition of human leukemia cells after 48 hrs; details: Leukemia cell; method in brief: as §1
NSCLC = experiment: Growth inhibition of human NSCLC cells after 48 hrs; method in brief: as §1
[2] = Growth inhibition of human Colon cancer cells after 48 hrs; details: Cancer cell lines; method in brief: as §1
[3] = Growth inhibition of human CNS cancer cells after 48 hrs; details: Cancer cell lines; method in brief: as §1
[4] = Growth inhibition of human melanoma cells after 48 hrs; details: Melanoma cell; method in brief: as §1
[5] = Growth inhibition of human ovarian cancer cells after 48 hrs; details: Cancer cell lines; method in brief: as §1
[6] = Growth inhibition of human renal cancer cells after 48 hrs; details: Cancer cell lines; method in brief: as §1
[7] = Growth inhibition of human prostate cancer cells after 48 hrs; details: Cancer cell lines; for CC50: read-out: LC50 (the source's name); method in brief: as §1
[8] = Growth inhibition of human breast cancer cells after 48 hrs; details: Cancer cell lines; method in brief: as §1
[9] = read-out: LC50 (the source's name)

## O=S(=O)(Nc1nccs1)c1ccc(Nc2nc(-c3cccs3)nc3ccc(I)cc23)cc1
CCRF-CEM
  GI50: 2 µM
  TGI: 4 µM
  CC50: 9 µM
HL-60(TB)
  GI50: 32 µM
  TGI: 80 µM
  CC50: > 100 µM
K562
  GI50: 38 µM
  LC50 (concentration killing 50% of cells): > 100 µM
  TGI: > 100 µM
RPMI-8226
  GI50: 1 µM
  TGI: 3 µM
  CC50: 8 µM
SF-539
  GI50: 32 µM
  TGI: 60 µM
  CC50: > 100 µM
SK-MEL-2
  GI50: 22 µM
  LC50: > 100 µM
  TGI: 47 µM
UACC-257
  GI50: 0.04 µM
  LC50: 95 µM
  TGI: 28 µM
MCF7
  GI50: 26 µM
  TGI: > 100 µM
  CC50: > 100 µM
T47D
  GI50: 15 µM
  LC50: > 100 µM
  TGI: 51 µM
[1]
  GI50: 21.7 µM
  TGI: 59.2 µM
[1]; [9]
  CC50: 69.4 µM
NSCLC
  GI50: 23.3 µM
  LC50 (concentration killing 50% of cells): 92.4 µM
  TGI: 65.2 µM
[2]
  GI50: 24.3 µM
  LC50: 87.3 µM
  TGI: 61.1 µM
[3]
  GI50: 27.7 µM
  TGI: 68.3 µM
[4]
  GI50: 18.9 µM
  LC50 (lethal concentration 50%): 92.1 µM
  TGI: 45.5 µM
[5]
  GI50: 25.8 µM
  TGI: 68.9 µM
[6]
  GI50: 28.3 µM
  TGI: 79.6 µM
[7]
  GI50: 13.9 µM
  TGI: 35.9 µM
  CC50: 73 µM
[8]
  GI50: 25.9 µM
  TGI: 74.9 µM

## NS(=O)(=O)c1ccc(CNc2nc(-c3cccs3)nc3ccc(I)cc23)cc1
CCRF-CEM
  GI50: 22 µM
  TGI: 60 µM
  CC50: > 100 µM
HL-60(TB)
  GI50: 30 µM
  TGI: > 100 µM
  CC50: > 100 µM
K562
  GI50: 37 µM
  LC50 (concentration killing 50% of cells): > 100 µM
  TGI: > 100 µM
RPMI-8226
  GI50: 19 µM
  TGI: 50 µM
  CC50: > 100 µM
SF-539
  GI50: 11 µM
  TGI: 31 µM
  CC50: 85 µM
SK-MEL-2
  GI50: 18 µM
  LC50: 61 µM
  TGI: 33 µM
UACC-257
  GI50: 14 µM
  LC50: 54 µM
  TGI: 28 µM
MCF7
  GI50: 0.6 µM
  TGI: 16 µM
  CC50: > 100 µM
T47D
  GI50: 0.2 µM
  LC50: 82 µM
  TGI: 18 µM
[1]
  GI50: 23.9 µM
  TGI: 72.3 µM
NSCLC
  GI50: 14.7 µM
  LC50 (concentration killing 50% of cells): 82.2 µM
  TGI: 37 µM
[2]
  GI50: 16.7 µM
  LC50: 66.4 µM
  TGI: 37.3 µM
[3]
  GI50: 18.2 µM
  TGI: 42.4 µM
[3]; [9]
  CC50: 89 µM
[4]
  GI50: 16 µM
  LC50 (lethal concentration 50%): 58.3 µM
  TGI: 30.5 µM
[5]
  GI50: 15.7 µM
  LC50: 89.1 µM
  TGI: 42.6 µM
[6]
  GI50: 13.6 µM
  TGI: 36.1 µM
[6]; [9]
  CC50: 88.1 µM
[7]
  GI50: 17.1 µM
  TGI: 41.8 µM
  CC50: 80.8 µM
[8]
  GI50: 12.3 µM
  LC50: 80.8 µM
  TGI: 32.1 µM

— ChEMBL document CHEMBL1158347, “Substituted quinazolines, part 3. Synthesis, in vitro antitumor activity and molecular modeling study of certain 2-thieno-4(3H)-quinazolinone analogs” (2009)
